# Key:
# [1] = system: Mycobacterium tuberculosis; experiment: Antimycobacterial activity against Mycobacterium tuberculosis H37Rv; type: functional
# Outline: (§1)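 Classical test-tube successive twofold dilution in Youmans' modification of Proskauer and Beck liquid medium with 10% bovine serum. Inoculum from 14-day-old cultures. Compounds dissolved in ethylene glycol (stock 10 mg/mL), tested at […]. Incubation at 37 °C. MIC is the lowest concentration inhibiting growth relative to a compound-free tube. Isoniazid, pyrazinamide and rifampicin served as references.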
# [2] = system: Mycobacterium tuberculosis; experiment: Antimycobacterial activity against patient derived Mycobacterium tuberculosis Spec. 210; type: functional; outline: as §1
# [3] = system: Candida albicans; experiment: Antifungal activity against Candida albicans ATCC […] assessed as reduction in fungal growth incubated for 48 hrs by broth microdilution assay; type: functional
# Outline: (§2)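 Yeasts were tested by twofold broth microdilution in Mueller-Hinton broth with 2% glucose at final concentrations of 0.98–1000 µg/mL. Inoculum was prepared from 0.5 McFarland suspensions in 0.85% NaCl, giving a final 5 × 10⁴ CFU/mL. Incubation was 48 h at 30 °C. MIC was the lowest concentration visually showing complete growth inhibition. Controls: 10% DMSO (final), growth and sterility. Triplicate.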
# [4] = system: Escherichia coli; experiment: Antibacterial activity against Escherichia coli ATCC 25922 assessed as reduction in bacterial growth incubated for 24 hrs by broth microdilution assay; type: functional
# Outline: (§3)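 Twofold serial broth microdilution in Mueller-Hinton broth, supplemented with 5% lysed sheep blood for fastidious species. […]. Inoculum was set to 0.5 McFarland in 0.85% NaCl, giving a final 1.5 × 10⁶ CFU/mL. Plates were incubated 24 h at 35 °C. MIC was read visually as the lowest concentration with complete growth inhibition. Controls: 10% DMSO (final), growth and sterility. Triplicate.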
# [5] = system: B16-F10; experiment: Cytotoxicity against mouse B16-F10 cells assessed as reduction in cell viability incubated for 72 hrs by MTT assay; type: cell-based; details: B16-F10, 72 h
# [6] = system: Staphylococcus aureus; experiment: Antibacterial activity against Staphylococcus aureus ATCC 25923 assessed as reduction in bacterial growth incubated for 24 hrs by broth microdilution assay; type: functional; outline: as §3
# [7] = system: Pseudomonas aeruginosa; experiment: Antibacterial activity against Pseudomonas aeruginosa ATCC 9027 assessed as reduction in bacterial growth incubated for 24 hrs by broth microdilution assay; type: functional; outline: as §3
# [8] = system: Proteus mirabilis; experiment: Antibacterial activity against Proteus mirabilis ATCC […] assessed as reduction in bacterial growth incubated for 24 hrs by broth microdilution assay; type: functional; outline: as §3
# [9] = system: Streptococcus pneumoniae; experiment: Antibacterial activity against Streptococcus pneumoniae ATCC 49619 assessed as reduction in bacterial growth incubated for 24 hrs by broth microdilution assay; type: functional; outline: as §3
# [10] = system: Streptococcus pyogenes; experiment: Antibacterial activity against Streptococcus pyogenes ATCC 19615 assessed as reduction in bacterial growth incubated for 24 hrs by broth microdilution assay; type: functional; outline: as §3
# [11] = system: Candida parapsilosis; experiment: Antifungal activity against Candida parapsilosis ATCC 22019 assessed as reduction in fungal growth incubated for 48 hrs by broth microdilution assay; type: functional; details: Lodderomyces parapsilosis; outline: as §2
# [12] = system: Staphylococcus aureus; experiment: Antibacterial activity against Staphylococcus aureus ATCC 43300 assessed as reduction in bacterial growth incubated for 24 hrs by broth microdilution assay; type: functional; outline: as §3
# [13] = system: Micrococcus luteus; experiment: Antibacterial activity against Micrococcus luteus ATCC 10240 assessed as reduction in bacterial growth incubated for 24 hrs by broth microdilution assay; type: functional; outline: as §3
# [14] = system: Klebsiella pneumoniae; experiment: Antibacterial activity against Klebsiella pneumoniae ATCC 13883 assessed as reduction in bacterial growth incubated for 24 hrs by broth microdilution assay; type: functional; outline: as §3
# [15] = system: Bacillus cereus; experiment: Antibacterial activity against Bacillus cereus ATCC 10876 assessed as reduction in bacterial growth incubated for 24 hrs by broth microdilution assay; type: functional; outline: as §3
# [16] = system: Bacillus subtilis; experiment: Antibacterial activity against Bacillus subtilis ATCC 6633 assessed as reduction in bacterial growth incubated for 24 hrs by broth microdilution assay; type: functional; outline: as §3
# [17] = system: Candida albicans; experiment: Antifungal activity against Candida albicans ATCC 2091 assessed as reduction in fungal growth incubated for 48 hrs by broth microdilution assay; type: functional; outline: as §2
# [18] = system: Staphylococcus epidermidis; experiment: Antibacterial activity against Staphylococcus epidermidis ATCC 12228 assessed as reduction in bacterial growth incubated for 24 hrs by broth microdilution assay; type: functional; outline: as §3
# [19] = system: Streptococcus mutans; experiment: Antibacterial activity against Streptococcus mutans ATCC 25175 assessed as reduction in bacterial growth incubated for 24 hrs by broth microdilution assay; type: functional; outline: as §3
# [20] = system: NHDF; experiment: Cytotoxicity against human NHDF cells assessed as reduction in cell viability incubated for 72 hrs by MTT assay; type: cell-based
# [21] = system: Staphylococcus aureus; experiment: Antibacterial activity against Staphylococcus aureus ATCC 6538 assessed as reduction in bacterial growth incubated for 24 hrs by broth microdilution assay; type: functional; outline: as §3
compound,measurement,setting,value
N/C(=N\NC(=S)N1CCCCC1)c1cc(Sc2ccccc2)ccn1,MIC,[1],12.5 µg/mL
same,MIC,[2],12.5 µg/mL
N/C(=N\NC(=S)N1CCCC1)c1cc(N2CCCC2)ccn1,MIC,[1],6.25 µg/mL
same,MIC,[2],6.25 µg/mL
N/C(=N\NC(=S)N1CCN(c2ccccc2)CC1)c1cc(Sc2ccccc2)ccn1,MIC,[1],25 µg/mL
same,MIC,[2],25 µg/mL
N/C(=N\NC(=S)N1CCCCC1)c1cc(N2CCCC2)ccn1,MIC,[1],6.25 µg/mL
same,MIC,[2],6.25 µg/mL
N/C(=N\NC(=S)N1CCCCC1)c1cc(Oc2ccccc2)ccn1,MIC,[1],12.5 µg/mL
same,MIC,[2],12.5 µg/mL
N/C(=N\NC(=S)N1CCN(c2ccccc2)CC1)c1cc(Oc2ccccc2)ccn1,MIC,[1],25 µg/mL
same,MIC,[2],25 µg/mL
N/C(=N\NC(=S)N1CCN(c2ccccc2)CC1)c1cc(N2CCN(c3ccccc3)CC2)ccn1,MIC,[1],25 µg/mL
same,MIC,[2],25 µg/mL
N/C(=N\NC(=S)N1CCCCC1)c1cc(N2CCOCC2)ccn1,MIC,[1],6.25 µg/mL
same,MIC,[2],6.25 µg/mL
N/C(=N\NC(=S)N1CCOCC1)c1cc(N2CCOCC2)ccn1,MIC,[3],31.3 µg/mL
same,MIC,[4],> 1000 µg/mL
same,IC50,[5],17.8 µg/mL
same,MIC,[6],15.6 µg/mL
same,MIC,[7],> 1000 µg/mL
same,MIC,[8],> 1000 µg/mL
same,MIC,[9],> 1000 µg/mL
same,MIC,[10],1000 µg/mL
same,MIC,[11],31.3 µg/mL
same,MIC,[12],15.6 µg/mL
same,MIC,[13],7.8 µg/mL
same,MIC,[14],31.3 µg/mL
same,MIC,[15],31.3 µg/mL
same,MIC,[16],31.3 µg/mL
same,MIC,[17],31.3 µg/mL
same,MIC,[18],15.6 µg/mL
same,MIC,[1],3.1 µg/mL
same,MIC,[19],1000 µg/mL
same,IC50,[20],Not Active
same,MIC,[21],15.6 µg/mL
same,MIC,[2],3.1 µg/mL
N/C(=N\NC(=S)N1CCCC1)c1cc(Sc2ccccc2)ccn1,MIC,[1],6.25 µg/mL
same,MIC,[2],6.25 µg/mL
N/C(=N\NC(=S)N1CCCCC1)c1cc(N2CCN(c3ccccc3)CC2)ccn1,MIC,[1],25 µg/mL
same,MIC,[2],25 µg/mL
N/C(=N\NC(=S)N1CCCC1)c1cc(N2CCOCC2)ccn1,MIC,[1],6.25 µg/mL
same,MIC,[2],6.25 µg/mL
N/C(=N\NC(=S)N1CCOCC1)c1cc(N2CCN(c3ccccc3)CC2)ccn1,MIC,[1],6.25 µg/mL
same,MIC,[2],6.25 µg/mL
N/C(=N\NC(=S)N1CCCC1)c1cc(N2CCN(c3ccccc3)CC2)ccn1,MIC,[1],12.5 µg/mL
same,MIC,[2],12.5 µg/mL
N/C(=N\NC(=S)N1CCN(c2ccccc2)CC1)c1cc(N2CCOCC2)ccn1,MIC,[1],6.25 µg/mL
same,MIC,[2],6.25 µg/mL
N/C(=N\NC(=S)N1CCN(c2ccccc2)CC1)c1cc(N2CCCC2)ccn1,MIC,[1],6.25 µg/mL
same,MIC,[2],6.25 µg/mL
O=C(O)c1cn(C2CC2)c2cc(N3CCNCC3)c(F)cc2c1=O [CIPROFLOXACIN],MIC,[6],0.49 µg/mL
same,MIC,[8],0.03 µg/mL
same,MIC,[12],0.24 µg/mL
same,MIC,[13],0.98 µg/mL
same,MIC,[14],0.12 µg/mL
same,MIC,[15],0.12 µg/mL
same,MIC,[16],0.03 µg/mL
same,MIC,[18],0.49 µg/mL
same,MIC,[21],0.24 µg/mL
OC(Cn1cncn1)(Cn1cncn1)c1ccc(F)cc1F [FLUCONAZOLE],MIC,[11],1.95 µg/mL
NNC(=O)c1ccncc1 [ISONIAZID],MIC,[1],3.1 µg/mL
same,MIC,[2],12.5 µg/mL
NC(=O)c1cnccn1 [PYRAZINAMIDE],MIC,[1],25 µg/mL
same,MIC,[2],> 400 µg/mL
CN[C@H](CC(C)C)C(=O)N[C@H]1C(=O)N[C@@H](CC(N)=O)C(=O)N[C@H]2C(=O)N[C@H]3C(=O)N[C@H](C(=O)N[C@H](C(=O)O)c4cc(O)cc(O)c4-c4cc3ccc4O)[C@H](O)c3ccc(c(Cl)c3)Oc3cc2cc(c3O[C@@H]2O[C@H](CO)[C@@H](O)[C@H](O)[C@H]2O[C@H]2C[C@](C)(N)[C@H](O)[C@H](C)O2)Oc2ccc(cc2Cl)[C@H]1O [VANCOMYCIN],MIC,[6],0.98 µg/mL
same,MIC,[9],0.24 µg/mL
same,MIC,[10],0.24 µg/mL
same,MIC,[12],0.49 µg/mL
same,MIC,[13],0.12 µg/mL
same,MIC,[15],0.98 µg/mL
same,MIC,[16],0.24 µg/mL
same,MIC,[18],0.98 µg/mL
same,MIC,[19],0.98 µg/mL
same,MIC,[21],0.49 µg/mL
